Source: PubChem BioAssay
Active and inactive are the calls of the source.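 How the source made its calls, unless noted: active means viability at or under a set limit in both replicates, limit being median viability minus 3 SD (cut at about 48% in these data, passing the limit was not always enough); inconclusive means at or under the limit in just one replicate; inactive means at or above the limit in both replicates.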

Assays:
[1] = reducers of endogenous Her2 protein level, primary screen, SKBR3 breast tumor cells, AlphaScreen, ATP viability (AID 461;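 active means Her2 level under about 52% in both replicate screens, with viability over 70% of control, limit read from the data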;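 on Her2 level: lower value means less Her2 protein in the cells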;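 on viability: percent of carrier control wells set as 100% viability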); conditions: 18-24 h, measured here: SKBR3 viability, ATP luminescence, at 10 µM
[2] = target: Receptor tyrosine-protein kinase erbB-2 (Homo sapiens) (UniProt P04626); assay: as above; conditions: 18-24 h, at 10 µM, stronger effect = lower value
Receptor tyrosine-protein kinase erbB-2 (Homo sapiens), sequence (P04626 whole entry, looked up): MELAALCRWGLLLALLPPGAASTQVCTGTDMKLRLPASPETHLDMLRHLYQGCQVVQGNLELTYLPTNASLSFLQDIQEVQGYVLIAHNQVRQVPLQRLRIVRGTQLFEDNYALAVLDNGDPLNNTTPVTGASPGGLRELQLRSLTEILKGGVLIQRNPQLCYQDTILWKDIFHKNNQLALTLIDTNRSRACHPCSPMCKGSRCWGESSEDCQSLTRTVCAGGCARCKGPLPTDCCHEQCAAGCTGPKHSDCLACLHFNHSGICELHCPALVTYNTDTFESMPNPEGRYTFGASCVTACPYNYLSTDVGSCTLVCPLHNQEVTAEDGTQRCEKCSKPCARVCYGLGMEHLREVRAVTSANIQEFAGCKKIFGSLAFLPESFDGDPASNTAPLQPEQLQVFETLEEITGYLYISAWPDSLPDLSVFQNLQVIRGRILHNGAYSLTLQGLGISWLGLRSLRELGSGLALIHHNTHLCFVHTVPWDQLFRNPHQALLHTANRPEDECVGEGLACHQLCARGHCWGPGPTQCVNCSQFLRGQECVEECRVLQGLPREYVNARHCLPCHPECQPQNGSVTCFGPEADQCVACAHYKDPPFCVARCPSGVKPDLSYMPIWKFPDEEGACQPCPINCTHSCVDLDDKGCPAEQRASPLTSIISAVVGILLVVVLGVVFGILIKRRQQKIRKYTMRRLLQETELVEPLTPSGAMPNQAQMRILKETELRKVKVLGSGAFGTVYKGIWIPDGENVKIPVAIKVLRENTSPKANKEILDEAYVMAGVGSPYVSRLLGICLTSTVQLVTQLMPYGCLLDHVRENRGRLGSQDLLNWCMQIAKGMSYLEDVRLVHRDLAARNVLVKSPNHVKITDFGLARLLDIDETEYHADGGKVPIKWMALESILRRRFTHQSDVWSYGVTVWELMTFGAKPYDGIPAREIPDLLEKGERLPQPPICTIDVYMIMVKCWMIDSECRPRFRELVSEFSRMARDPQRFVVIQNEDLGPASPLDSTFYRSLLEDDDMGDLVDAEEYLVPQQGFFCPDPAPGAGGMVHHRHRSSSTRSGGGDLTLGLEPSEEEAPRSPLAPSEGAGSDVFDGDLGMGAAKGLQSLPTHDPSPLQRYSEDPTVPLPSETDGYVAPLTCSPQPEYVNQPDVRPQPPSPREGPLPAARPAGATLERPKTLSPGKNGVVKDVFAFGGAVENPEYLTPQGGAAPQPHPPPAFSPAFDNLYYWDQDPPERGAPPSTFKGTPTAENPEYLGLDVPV

[3] = SK-BR-3 cell growth inhibitors, pilot screen, 24 h, human (AID 572;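 active means viability at or below 10% of carrier control in both of two separate runs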;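 further: compound exposure lasted between 18 and 24 h rather than exactly 24 h; 100% = carrier-treated control wells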); conditions: SK-BR-3 viability, CellTiter-Glo luminescence, at 10 µM, stronger effect = lower value
[4] = HUVEC growth inhibition – cell-based, human, primary screen (AID 575;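 active means viability at or below 30% in both replicate assays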;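 further: 100% = median of untreated cell wells with 0.1% DMSO on each plate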); conditions: HUVEC proliferation, CellTiter-Glo luminescence, 72 h; at 10 µM; stronger effect = lower value
Method in brief: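 material = primary HUVEC, no more than 12 passages | input = 1250 cells per well | controls = vehicle and MePR control wells | measured by = CTG luminescence | times = 72 h compound incubation | format = collagen-coated 384-well format | read-out = % viability vs DMSO wells | doses = single 10 µM dose, 0.1% DMSO, from 5x medium stock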

[5] = growth inhibitors of H69AR lung tumor, primary screen, human, duplicate replicates (AID 580); conditions: H69AR lung tumor cells viability, ATP luminescence, 72 h; at 10 µM; stronger effect = lower value;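 further: 100% = mean luminescence of untreated wells and 0% = no signal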
[6] = reversal of MRP1-mediated doxorubicin resistance, pilot screen, H69AR cells, doxorubicin co-treatment (AID 601;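 active means viability loss from added drug above about 55%, and viability with drug at most 40%, in both replicates, limit read from the data, passing the limit was not always enough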); conditions: CellTiter-Glo, 72 h, at 10 µM; for differential viability (reversal): stronger effect = higher value
[7] = 384-well plate pilot, post-Golgi transport modulator project, inhibition of yeast transport mutant growth (AID 636; in the data active means inhibition above about 31%); conditions: absorbance 615 nm, about 18 h, stronger effect = higher value
[8] = growth suppression of yeast trafficking mutant, preliminary HTS, modulators of trafficking downstream of Golgi apparatus project, 1536-format plate, OD 615 nm (AID 637; in the data active means inhibition above about 30%); conditions: yeast transport mutant growth, absorbance 615 nm, 18 h; stronger effect = higher value
[9] = H69AR cells + 2 uM doxorubicin, measured here: viability with 2 uM doxorubicin, stronger effect = lower value
[10] = H69AR cells, compound alone cytotoxicity

SMILES | viability [1] [%] | Her2 level [2] | viability [3] | viability [4] | viability [5] | differential viability (reversal) ([6]; H69AR cells + 2 uM doxorubicin) | viability [6, 9] [%] | viability [6, 10] [%] | inhibition [7] | inhibition [8]
CCOc1ccc(-c2nc(S(=O)(=O)c3ccccc3)c(NCc3cccnc3)o2)cc1 | 97 | 94% (inactive) | 97% (inactive) | 94.2% (inactive) | 97.6% (inactive) | 6.18% (inactive) | 91.4 | 97.6 | 1.33% (inactive) | -1.13% (inactive)
COc1ccc(C2NC(c3ccc(OC)c(OC)c3OC)C(C)C(=O)C2C)c(OC)c1OC (stereo not given) | 99.5 | 88.5% (inactive) | 99.5% (inactive) | 99.7% (inactive) | 92.4% (inactive) | 7.84% (inactive) | 84.5 | 92.4 | -3.42% (inactive) | -2.22% (inactive)
COc1ccccc1C(=O)Nc1ccc(N2CCN(Cc3ccccc3)CC2)cc1 | 81.5 | 75.5% (inactive) | 81.5% (inactive) | 66.8% (inactive) | 89.6% (inactive) | 2.1% (inactive) | 87.5 | 89.6 | -5.2% (inactive) | 1.97% (inactive)
O=C(Nc1cccc2c1CCCC2)C1CCN(c2nnnn2-c2ccccc2)CC1 | 92 | 99% (inactive) | 92% (inactive) | 97.7% (inactive) | 89.2% (inactive) | 5.29% (inactive) | 83.9 | 89.2 | -0.13% (inactive) | -6.45% (inactive)
CCn1c(CCC(=O)Nc2nc3c(s2)CCCC3)nc2cc(S(=O)(=O)N(C)C)ccc21 | 89.5 | 80% (inactive) | 89.5% (inactive) | 59.9% (inactive) | 85.4% (inactive) | 18.7% (inactive) | 66.7 | 85.4 | 5.27% (inactive) | -3.11% (inactive)
CCOc1ccccc1Nc1nnc(SCC(=O)N2CCCC2)s1 | 104 | 91.5% (inactive) | 104% (inactive) | 103% (inactive) | 101% (inactive) | 7.78% (inactive) | 92.8 | 101 | -3.12% (inactive) | -0.95% (inactive)
CCOC(=O)C1=C(N)OC2=C(C(=O)CC(C)(C)C2)C1c1ccoc1 (stereo not given) | 80 | 107% (inactive) | 80% (inactive) | 112% (inactive) | 96.3% (inactive) | 8.7% (inactive) | 87.7 | 96.3 | -5.53% (inactive) | -8.33% (inactive)
COc1ccc(CCNS(=O)(=O)c2ccc3c(c2)CCN3C(=O)CCC(=O)O)cc1OC | 104 | 89% (inactive) | 104% (inactive) | 88.6% (inactive) | 94.1% (inactive) | 4.3% (inactive) | 89.8 | 94.1 | -2.37% (inactive) | -4.91% (inactive)
CCN1CCCC1CNCc1ccc(Cl)cc1Cl (stereo not given) | 92.5 | 116% (inactive) | 92.5% (inactive) | 111% (inactive) | 104% (inactive) | 9.34% (inactive) | 94.4 | 104 | 0.95% (inactive) | 6.83% (inactive)
Cc1nnc2ccc(N3CCC4(CC3)OCCO4)nn12 | 101 | 89.5% (inactive) | 101% (inactive) | 100% (inactive) | 108% (inactive) | 11.1% (inactive) | 96.5 | 108 | -6.22% (inactive) | -3% (inactive)
CC(=O)c1ccc2c3c(cccc13)C(=O)N(c1c(C)nn(C)c1C)C2=O | 99 | 108% (inactive) | 99% (inactive) | 112% (inactive) | 104% (inactive) | 0.09% (inactive) | 104 | 104 | 1.07% (inactive) | 1.31% (inactive)
CCOc1cccc(Oc2ccc(C(F)(F)F)cn2)c1 | 99 | 93.5% (inactive) | 99% (inactive) | 99.6% (inactive) | 99.9% (inactive) | 6.58% (inactive) | 93.3 | 99.9 | -7.33% (inactive) | 0.81% (inactive)
CCOC(=O)n1c(SCC(=O)N(CC)CC)nc2ccccc21 | 118 | 97.5% (inactive) | 118% (inactive) | 105% (inactive) | 101% (inactive) | 15.7% (inactive) | 85.7 | 101 | -3.51% (inactive) | 1.11% (inactive)
CCOC(=O)CN1CC23C=CC(O2)C(C(=O)NCc2ccc(F)cc2)C3C1=O (stereo not given) | 88 | 93.5% (inactive) | 88% (inactive) | 102% (inactive) | 98.9% (inactive) | 12.5% (inactive) | 86.4 | 98.9 | -0.38% (inactive) | -0.17% (inactive)
